The values that follow come from PubChem BioAssay AID651647 (Sanford-Burnham Center for Chemical Genomics, 2012).

Molecules are shown by their SMILES. Among all 360,000 compounds or so, about 220 (0.061%) were called active.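 The calls were made as follows: active = GFP/RFP ratio change of at least 30% with cell ATP level not reduced by more than half and red fluorescence within 50% of control; inactive = the rest, inconclusive results apart.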 Only a selection was taken, and actives are over-represented in it overall.

The target in this assay is Matrix metalloproteinase-14 (Homo sapiens) (UniProt P50281). The experiment in a line: blockers of MT1-MMP proenzyme processing, primary screen, HT1080 RFP-PRO-GFP cells, GFP/RFP fluorescence (AID 651647). The conditions noted are these: overnight, at 20 µM, active compounds read high, percent of plate control window, DMSO zero. Summed up:
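Read-out: GFP/RFP fluorescence ratio; Test system: RFP-PRO-GFP reporter HT1080 cells; Compound dosing: single-point 20 µM compound, 1% DMSO; Times: overnight compound exposure at 37 °C.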
Take `CC(Sc1nc2cc(Cl)ccc2s1)C(=O)Nc1ccc2c(c1)OCO2` (stereo unspecified): the GFP/RFP ratio change was 3.37% (inactive).
Next, `CC1(c2ccccc2Cl)NC(=O)N(CC(=O)NC(=O)NCc2ccco2)C1=O` (stereo unspecified): -1.98% (inactive).
Next, `CCOC(=O)/C(N=Nc1cc(C(=O)O)cc(C(=O)O)c1)=C(\O)CCl`: -3.33% (inactive).
For the compound `Nc1ccc(Nc2ccccc2)cc1`, the GFP/RFP ratio change is 44% (active).
The value for `Cc1cc(C)cc(Oc2nc3c(C)cccn3c(=O)c2/C=C(\C#N)C(=O)NC2CCS(=O)(=O)C2)c1` (stereo unspecified) was -5.71% (inactive); that for `C=CCn1nc(C(=O)OCC)cc1-c1sc(NC(=O)c2ccccc2)nc1C` was -9.54% (inactive); that for `COc1ccc(S(=O)(=O)N2CCC(C(=O)NCCC(=O)NCc3cccc(OC)c3)CC2)cc1` was 0.341% (inactive).
Next, `C/C=N/N(c1ccccc1)c1ccccc1`: -0.385% (inactive).
Next, `CCc1ccc(NC(=O)N[C@H](C(=O)O)C(C)CC)cc1` (stereo partly specified): 2.36% (inactive).
With `CC1(C)N=C(c2ccccn2)C(C)(C)N1O`, the GFP/RFP ratio change was -4.4% (inactive).
The value for `CNC(=S)N1CCC(NC(=O)C(Cc2ccc(F)cc2)NC(C)=O)CC1` (stereo unspecified) was -0.719% (inactive); that for `O=C(CSc1nc(C2CC2)nc2ccccc12)Nc1cccc(O)c1` was -3.6% (inactive); that for `O=C(c1cc(Cl)cc(Cl)c1)N1CCC(=O)N(C(COCc2ccccc2)Cc2ccccc2)CC1` (stereo unspecified) was -5.95% (inactive).
Next, `Cc1cn(C2CC(O)C(CO)O2)c(=O)n(CCCc2ccccc2)c1=O` (stereo unspecified): 5.06% (inactive).
The value for `COc1cc(C2C(N3C(=O)c4ccccc4C3=O)C(=O)N2c2ccc(C)c(C)c2)cc(OC)c1OC` (stereo unspecified) was 4.49% (inactive); that for `O=C(COc1ncnc2c(Cl)cc(Cl)cc12)N1CCN(S(=O)(=O)c2ccccc2)CC1` was -1.19% (inactive); that for `O=C(CCN1CCN(C/C=C/c2ccccc2)CC1)Nc1cccc(F)c1` was 5.08% (inactive).
`CCOc1ccc(NC(=O)[C@H](C)NC(=O)C2CC(=O)N(c3ccc(OC)cc3)C2)cc1` (stereo partly specified): the GFP/RFP ratio change is 0.231% (inactive).
The value for `CC[N+]1(CC)CC2=Cc3ccccc3CC2C1` (stereo unspecified) was 0.892% (inactive); that for `COc1ccc(C(=O)COC(=O)c2c(C)noc2C)cc1Cl` was 0.327% (inactive).
Next, `CN(C)CCCn1c(SCc2ccc(Cl)cc2)nnc1-c1ccncc1`: 1.22% (inactive); `Cc1cccc(C)c1NC(=O)C1(C)c2cccc[n+]2CC(=O)N1Cc1cccs1` (stereo unspecified): -3.13% (inactive); `CCOC(=O)C1C(c2ccc(OC)c(OC)c2)c2c([nH][nH]c2=O)CC1(C)O` (stereo unspecified): 4.39% (inactive).
As for `CCCCCCN1C[C@H](O)[C@@H](n2cc(C3CC3)nn2)C[C@@H]1c1ccc(Cl)cc1`, the GFP/RFP ratio change was 2.78% (inactive).
In the case of `CC12CCC(C(=O)N(NC(=O)c3ccccc3O)C1=O)C2(C)C` (stereo unspecified), the GFP/RFP ratio change was 2.09% (inactive).
The value for `O=[N+]([O-])c1ccc(N2CCNCC2)cc1NCc1cccnc1` was -8.92% (inactive).
The value for `O=c1[nH]snc1-c1c(Cl)cccc1Cl` was -2.44% (inactive); that for `O=C(COC(=O)C1CCN(S(=O)(=O)c2ccc3c(c2)OCCO3)CC1)Nc1ccccc1OC(F)F` was -1.25% (inactive).
For the compound `CCc1ccc(-c2cc3c(=O)n(CC(=O)NCCCN4CCN(Cc5ccccc5)CC4)nc(C)n3n2)cc1`, the GFP/RFP ratio change is -3.13% (inactive).
Next, `O=S1(=O)CCOC[C@H](Cc2ccccc2)N1Cc1ccccc1Br`: -1.83% (inactive); `COc1cc(NC(=O)CCS(=O)(=O)c2ccc3c(c2)oc(=O)n3C)cc(OC)c1`: 0.489% (inactive).
With `Cc1noc(COc2ccccc2OCc2onc(C)c2Cl)c1Cl`, the GFP/RFP ratio change is -3.96% (inactive).
Next, `Cc1ccc(NC(=O)COc2coc(CN3CCc4ccccc4C3)cc2=O)cc1Cl`: -6.33% (inactive).
Next, `O=S1(=O)CC(N2CCN(CCO)CC2)CN1C1CCCC1` (stereo unspecified): -0.753% (inactive); `O=C(COC(=O)c1ccc(S(=O)(=O)N2CCCCCC2)cc1)Nc1ccccc1C(F)(F)F`: -2.08% (inactive).
For the compound `CCOC(=O)C1C(C)C(C(C)(C)C)N(S(=O)(=O)c2ccc(C)cc2)C1c1ccccc1` (stereo unspecified), the GFP/RFP ratio change was -10.4% (inactive).
Next, `N/C(=N\OS(=O)(=O)c1cccc([N+](=O)[O-])c1)c1ccncc1`: 1.12% (inactive).
For `CC(C)CC(O)C1CCN(C(=O)CCc2nnc(-c3ccc4c(c3)OCO4)o2)CC1` (stereo unspecified), the GFP/RFP ratio change is 1.69% (inactive).
Next, `COc1ccc(CCN2CC(C(=O)NCCN3CCNC3=O)CCC2=O)cc1` (stereo unspecified): 0.0278% (inactive).
With `O=P(O)(CP(=O)(c1ccccc1)c1ccccc1)c1ccccc1`, the GFP/RFP ratio change is 35.4% (active).
On to `O=C(Nc1ccn(CCCNCc2ccc3[nH]ccc3c2)c(=O)n1)OCc1ccccc1`, for which the GFP/RFP ratio change was -0.535% (inactive).
For the compound `COC(=O)C(NS(=O)(=O)c1ccc(F)cc1)c1ccccc1` (stereo unspecified), the GFP/RFP ratio change is 0.566% (inactive).
The value for `COCCCNC(=O)/C(C#N)=C/c1c(N2CCCCCC2)nc2ccccn2c1=O` was -0.526% (inactive); that for `CCN(CC(=O)Nc1ccc(NC(C)=O)cc1)C(=O)C1CC(=O)N(c2ccc3c(c2)OCCO3)C1` (stereo unspecified) was 1.76% (inactive).
The value for `CCCCCCCCOC1OC(CO)C(O)C(O)C1NC(C)=O` (stereo unspecified) was 0.0413% (inactive); that for `CC1(C(=O)NCc2ccc3c(c2)OCO3)CCN1CCc1ccccc1` (stereo unspecified) was 2.41% (inactive).
Next, `CCN(c1ccccc1)S(=O)(=O)c1ccc2[nH]c(=O)[nH]c2c1`: -1.12% (inactive); `CC1(C)OC(=O)C2=C(C[C@@H](C3CCCCC3)O[C@@H]2c2ccc(Cl)cc2)O1`: -0.857% (inactive).
Take `CCOC(=O)C1CCN(C(=O)Nc2ccc(C)c(Cl)c2)CC1`: the GFP/RFP ratio change is 2.62% (inactive).
As for `CCC1=C(OC(=O)N(CC)CC)N2C(=O)OC(=NCC3CC3)[C@]2(C)[C@H]2C1=CC[C@H]1C(=O)N(CC(=O)OC)C(=O)[C@H]12`, the GFP/RFP ratio change was -1.64% (inactive).
For the compound `COCCNC(=O)COc1ccc(N(C)S(=O)(=O)c2ccc3ccccc3c2)cc1`, the GFP/RFP ratio change is 0.935% (inactive).
In the case of `COc1ccc2oc(C(=O)N(CC(C)C)C3CCS(=O)(=O)C3)c(C)c2c1` (stereo unspecified), the GFP/RFP ratio change is 1.26% (inactive).
The value for `O=C(Cn1cnc2cc([N+](=O)[O-])ccc2c1=O)NC(=O)NCc1ccccc1` was 1.03% (inactive); that for `CCN1CCN(c2c(Cl)cccc2NC(=O)c2ccc(Br)o2)CC1` was 6.59% (inactive); that for `CC(=O)c1cc2c(cc1NC(=O)CN1CCCCCC1)OCO2` was -5.12% (inactive).
Next, `CC(C)(C)Cc1c(C2CCCCC2)nc2ccc(Br)cn12`: -6.01% (inactive).
